Assay outcomes: PubChem, several laboratories
APOBEC3A inh: inhibitors of human APOBEC3A DNA deaminase. actives 0.41% (n = 330,000). recombinant A3A, FAM/TAMRA ssDNA deamination fluorescence. inhibition, % at 20 µM;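 active = at least 40% inhibition at 20 µM here, with at most 30% in a related deaminase screen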
Target sequence (P31941 whole entry, looked up): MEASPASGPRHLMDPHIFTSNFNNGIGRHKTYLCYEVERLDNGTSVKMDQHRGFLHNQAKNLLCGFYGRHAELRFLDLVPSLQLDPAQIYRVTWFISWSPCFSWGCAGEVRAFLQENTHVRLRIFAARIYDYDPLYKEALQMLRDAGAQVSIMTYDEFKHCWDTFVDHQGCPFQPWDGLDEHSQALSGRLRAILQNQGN
A3G deaminase: inhibitors of human APOBEC3G DNA deaminase. Q9HC16. actives 0.28% (n = 330,000). inhibition, % at 20 µM. recombinant A3G, ssDNA deamination FAM/TAMRA fluorescence. AID 493012;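 active = inhibition of at least 40% at 20 µM, with no more than 30% in the related APOBEC3A deaminase screen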
Target sequence (Q9HC16 whole entry, looked up): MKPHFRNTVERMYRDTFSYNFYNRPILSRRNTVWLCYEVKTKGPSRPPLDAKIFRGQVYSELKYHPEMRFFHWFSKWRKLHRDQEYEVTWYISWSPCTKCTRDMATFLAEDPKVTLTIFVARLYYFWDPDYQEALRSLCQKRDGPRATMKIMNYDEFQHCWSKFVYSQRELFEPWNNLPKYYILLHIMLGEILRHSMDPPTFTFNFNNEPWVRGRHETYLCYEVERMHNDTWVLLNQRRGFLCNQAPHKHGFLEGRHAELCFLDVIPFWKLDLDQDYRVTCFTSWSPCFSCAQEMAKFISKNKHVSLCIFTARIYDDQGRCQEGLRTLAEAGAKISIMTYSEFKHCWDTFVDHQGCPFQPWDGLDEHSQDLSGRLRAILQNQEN
AHR act: activates the human aryl hydrocarbon receptor; P35869; actives 2.5% (n = 320,000); activation, % at 5 µM; AHR-responsive luciferase reporter cells, luminescence; in the data active = activation above about 47%
PolyA inh: blocks polyadenylation in yeast reporter cells. actives 0.02% (n = 300,000). S. cerevisiae SKY197-pL101 polyadenylation reporter, beta-gal luminescence; efflux-impaired pdr1/pdr3 knockout yeast; score 100 = 6 SD above DMSO. activity score, % at 12 µM;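 active = lowest replicate activity score at least 50, where 100 means six control SD above control mean; inconclusive = lowest score under 50 but half or more replicates reach 50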;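 also: yeast exposed to compound for 9 h at 30 °C; higher score means more reporter readthrough which indicates perturbed polyadenylation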
Arr AP2 block: human beta-arrestin and AP2 interaction inhibition. FITC-arrestin peptide / GST-AP2 beads, flow cytometry; AP2 beta2 appendage carries R879A mutation. inhibition, % at 10 µM. actives 0.31% (n = 340,000);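 active = inhibition above a set limit, near 3 SD of compounds lacking own fluorescence, cut at about 54% in these data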
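System: GST-AP2 R879A glutathione beads; medium: PBS, Tween 20 0.05%, BSA 0.1%; reagent: fluorescein-tagged arrestin peptide at 50 nM final; schedule: pre-incubation 12 min, peptide binding 1 h, room temperature; detection: flow cytometry, FL1 (488/535 nm); read-out: inhibition as reduced fluorescein signal on beads, percent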
UCH37 inh: inhibitors of human deubiquitinating enzyme UCH37. Q9Y5K5. purified proteasome/UCH37, Ub-AMC cleavage fluorescence. inhibition, % (no concentration beside the values). actives 0.33% (n = 330,000);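 active = mean inhibition over replicate wells above about 20%, limit read from the data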
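Material: Human UCH37 enzyme supplied as purified proteasome complex | Schedule: 30 min preincubation with enzyme, 25 min cleavage at room temperature | Detection: AMC fluorescence 355/460 nm | Measure: % inhibition of Ub-AMC cleavage fluorescence | Controls: Wells without proteasome as full block, compound-free enzyme plus substrate as uninhibited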
APOBEC3G confirm: confirmation of human APOBEC3G DNA deaminase inhibitors | shares compounds with A3G deaminase | recombinant A3G ssDNA deaminase, UDG/FAM-TAMRA fluorescence | inhibition, % at 20 µM | actives 72% (n = 890) | AID 493152;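 active = inhibition reaching a set limit in any replicate at 20 µM, the limit being 80% of the first screen's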
UDG ctr A3G: inhibits E. coli UDG, flagging false APOBEC3G inhibitors. shares compounds with A3G deaminase. UDG counterscreen, FAM/TAMRA oligo fluorescence. inhibition, % at 20 µM. 710 tested, under 10 active. AID 504715;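 active = compounds giving 40% or more inhibition at 20 µM in any one of the three replicates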;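 also: inhibitors lower the FAM signal released by uracil excision and alkaline cleavage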
Arr AP2 CP1: blocks beta-arrestin peptide binding to human AP2; actives 2% (n = 1,300); inhibition, % at 10 µM; GST-AP2 beads, FITC arrestin peptide binding, flow cytometry; GST-fused beta2-adaptin appendage, R879A mutant; shares compounds with Arr AP2 block;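 active = inhibition above a set limit, roughly 3 SD of non-fluorescent compound noise, cut at about 38% in these data; inactive = inhibition at or below that limit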;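 also: loss of bead fluorescence from 50 nM FITC arrestin peptide bound to appendage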
GST GSH counter: disrupts GST binding to glutathione beads, arrestin-AP2 artifact. inhibition, % at 10 µM. AID 588338. shares compounds with Arr AP2 block. actives 2% (n = 1,300). GST-fluorescein binding to GSH beads, fluorescence, counter-screen;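 active = inhibition above 50%, about 3 SD of the inhibition seen with non-fluorescent compounds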;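 also: fluorescein maleimide labelled GST captured on 4 micron glutathione beads; higher means more loss of bead fluorescence from quenching or blocked binding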
Numbers stand for hits; 0 = inactive; ? = inconclusive; - = not tested or not shown. Only some compounds are listed: those with a hit (about 3.4% of all), similar ones and a draw of the others.

SMILES	APOBEC3A inh	A3G deaminase	AHR act	PolyA inh	Arr AP2 block	UCH37 inh	APOBEC3G confirm	UDG ctr A3G	others
CCCOC(=O)c1c(NC(=O)C2CCCO2)sc(C(=O)OC)c1C (stereo unspecified)	0	41.4	0	0	0	0	47.8	0
CCN(CC)c1ccc(C(=O)OCC(=O)Nc2cc3oc4ccccc4c3cc2OC)cc1	0	0	0	0	0	0	-	-	Arr AP2 CP1=0;GST GSH counter=0
Cc1cc(C)n(CCc2nc(-c3ccc(C)o3)cs2)n1	0	47.2	0	0	0	0	39.8	-
COc1cc(C2C(C(C)=O)=C(O)C(=O)N2CCN(C)C)ccc1O (stereo unspecified)	0	0	0	0	69	0	-	-	Arr AP2 CP1=0;GST GSH counter=0
S=c1[nH]c2cc(Br)cnc2[nH]1	0	56.0	0	?	0	0	68.2	0
CNC(=O)c1cc(S(=O)(=O)N2CC(C)OC(C)C2)ccc1N1CCOCC1 (stereo unspecified)	0	0	-	0	0	0	-	-
Cc1nn(-c2ccccc2)c2c1C(=NO)CC(C)(C)C2	-	-	-	-	-	0	-	-
O=C(CCNC(=O)c1ccc([N+](=O)[O-])cc1)NN=Cc1ccc(F)cc1	-	-	-	-	-	0	-	-
Cc1cc(-c2n[nH]c(=S)n2N=Cc2cccc(O)c2)n[nH]1	-	-	-	-	-	0	-	-
Oc1ccc(C(=S)N2CCN(c3cccc(Cl)c3)CC2)cc1	0	40	0	-	0	0	41	0
Cc1ccc(Nc2nc(-c3ccncc3)cs2)cc1	0	0	-	0	0	0	-	-
Cc1ccc(C(=O)NNC(=O)CSc2nnc3c(n2)[nH]c2ccc(F)cc23)cc1	0	56.5	0	0	0	0	64.3	0
S=C(c1ccc(Br)cc1)N1CCN(Cc2ccccc2)CC1	0	40.4	0	0	0	0	0	-
COc1ccc(N(C(C)C(=O)NN=C(C)C(C)(C)C)S(C)(=O)=O)cc1 (stereo unspecified)	-	-	-	-	-	0	-	-
COc1ccc(NC(=O)c2ccc(=O)[nH]c2)cc1S(=O)(=O)N1CCOCC1	0	0	-	-	0	0	-	-	Arr AP2 CP1=0;GST GSH counter=0
COc1ccc(OC)c(CCNC(=O)CC2Oc3ccc(C)cc3NC2=O)c1 (stereo unspecified)	-	-	-	-	0	0	-	-
Cc1ccc(S(=O)(=O)NNc2ccccc2)cc1	0	68	0	0	0	0	66	-
CNC(=O)c1cc(S(=O)(=O)N2CC(C)OC(C)C2)ccc1N1CCCCC1 (stereo unspecified)	0	0	-	0	0	0	-	-	Arr AP2 CP1=0;GST GSH counter=0
CC(=O)Nc1ccc(S(=O)(=O)NNc2cccc(C)c2)cc1	0	61	0	0	0	0	62	0
C[C@H]1CN(S(=O)(=O)C(C)(C)C)[C@H](CCO)/C1=C\c1ccccc1	-	-	-	-	0	0	-	-
Cc1nc(N2CCN(Cc3ccccc3)CC2)nc2c1CCC2	0	0	0	0	0	0	-	-
COC1c2ccccc2C(=O)N1Cc1ccc(F)cc1 (stereo unspecified)	0	0	0	0	61	0	-	-	Arr AP2 CP1=0;GST GSH counter=0
S=c1[nH]nc(-c2ccco2)n1/N=C/c1cccs1	0	61.6	0	0	0	-	80.7	0
Cc1ccc(NN=Cc2c(O)cc(C)oc2=O)cc1	-	-	-	-	-	0	-	-
Cc1[nH]ccc(=O)c1OCc1c(Cl)cccc1Cl	0	0	0	0	0	0	-	-
SMILES	APOBEC3A inh	A3G deaminase	AHR act	PolyA inh	Arr AP2 block	UCH37 inh	APOBEC3G confirm	UDG ctr A3G	others
CCCCOC(=O)CCCN1C(=O)/C(=C2\SC(=S)N(CCCC(=O)OCCCC)C2=O)SC1=S	0	0	0	0	67	0	-	-	Arr AP2 CP1=0;GST GSH counter=0
CC(C)(O)C1Cc2cc(/C=C/C(=O)O)c(O)cc2O1 (stereo unspecified)	0	82.4	-	0	0	0	93.9	0
CC1CCN(C(=O)CN2C(=O)COc3ccc(Cl)cc32)CC1	0	0	0	0	0	-	-	-
COc1ccccc1-c1n[nH]c(=S)n1-c1ccccc1	0	40.2	0	0	0	0	68.6	0
COc1cccc2cc(-c3n[nH]c(=S)n3C)oc12	0	54	0	0	0	0	80	0
CCOc1cc(C=NNC(=O)Nc2ccccc2)ccc1O	-	-	-	-	-	0	-	-
CC(=O)c1ccc(NC(=O)c2ccc(NC(=O)c3ccco3)cc2)cc1	0	56.8	0	0	0	0	56.6	0
C=CCn1c(-c2cccc(S(=O)(=O)N(CC)CC)c2)n[nH]c1=S	0	46.7	0	0	0	0	79.0	0
S=c1[nH]nc(C2CCCCC2)n1/N=C/c1ccncc1	0	48	0	0	0	-	68	0
O=C1/C(=C\Nc2ccc(OC(F)(F)F)cc2)CCN1c1ncccn1	0	0	0	0	0	0	-	-
COCC(=O)Nc1nc2n(n1)C(c1ccc(Cl)cc1)CC(c1ccc(OC)cc1)N2 (stereo unspecified)	0	0	0	0	79.6	0	-	-	Arr AP2 CP1=0;GST GSH counter=0
CCCCCCNC(=O)N[C@H](C(=O)NCCC[C@H]1CN2C(=NC[C@H]2C)N1CCC(c1ccccc1)c1ccccc1)C(C)O (stereo partly specified)	0	78.0	0	-	0	0	72.5	-
FC(F)(F)c1ccc(C=NNC(=S)NC2CCCCC2)cc1	-	-	-	-	-	0	-	-
O=C(CN1CCCC1)Nc1ccc(Br)cc1	0	0	0	0	0	0	-	-
CCOc1ccc(C(C)=NNC(=O)C(OC)c2ccccc2)cc1 (stereo unspecified)	-	-	-	-	-	0	-	-
N#Cc1sc2nc(-c3cccs3)cc(-c3ccc(Cl)cc3)c2c1N	0	0	0	0	61.4	0	-	-	Arr AP2 CP1=0;GST GSH counter=0
CCOC(=O)C1CCN(c2cc3c(cc2NC(=O)c2ccccc2F)n(C)c(=O)n3C)CC1	0	0	0	0	0	0	-	-	Arr AP2 CP1=0;GST GSH counter=0
COc1ccc(CN(Cc2cc3cc(OC)c(OC)cc3[nH]c2=O)C(=O)NC2CCCCC2)cc1	0	0	0	-	0	0	-	-	Arr AP2 CP1=0;GST GSH counter=0
CCCOc1ccccc1N/C(=N/c1nc(C)cc(C)n1)NC(=O)COc1ccc(OC)cc1	0	0	0	0	0	0	-	-
CCOc1ccc(C=NNC(=O)CCC(=O)Nc2ccc(F)cc2)cc1	-	-	-	-	-	0	-	-
N#Cc1c(N)sc(=S)c2c1CCCC2	0	47.4	0	0	89.2	0	0	-	Arr AP2 CP1=0;GST GSH counter=0
S=c1[nH]nc(-c2ccccc2)n1/N=C/c1cccs1	0	43.9	0	0	0	-	57.7	0
COc1cc(C(=O)OCCNC(=O)c2cccnc2)cc(OC)c1OC	0	0	0	-	58	0	-	-	Arr AP2 CP1=0;GST GSH counter=0
